Source: paper PMC4277818 (Molecular imaging and biology : MIB : the official …, 2012)

Tested on: TRAP5b
Experiment: Serum TRAP5b solid-phase immunoassay
Type: in vivo, C57BL/6 mice
Conditions: 0.3 mg/kg RANKL twice a day for 10 days; PET/CT imaging study, n=4
Method in brief: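 Male C57BL/6 mice (~23 g) got RANKL s.c. in the nape in 50 μL saline, twice a day for 10 days, under brief isoflurane; controls got vehicle. Blood was taken by submandibular venous puncture before biodistribution or at sacrifice. Serum was spun at 10,000 rpm for 5 min at 4°C and stored at −20°C. Osteoclastic TRAP5b was measured by solid-phase immunoassay. P<0.05 was significant.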

B1: RANKL: receptor activator of nuclear factor κB ligand, cytokine stimulating osteoclastogenesis; provided by Amgen (protein, UniProt O14788 140-317, looked up)
Tumor necrosis factor ligand …: IRAEKAMVDGSWLDLAKRSKLEAQPFAHLTINATDIPSGSHKVSLSSWYHDRGWAKISNMTFSNGKLIVNQDGFYYLYANICFRHHETSGDLATEYLQLMVYVTKTSIKIPSSHTLMKGGSTKYWSGNSEFHFYSINVGGFFKLRSGEEISIEVSNPSLLDPDQDATYFGAFKVRDID
With B1 the “increase of serum TRAP5b, RANKL-treated vs control cohort” value was 1.6 fold.
